Source: ChEMBL document CHEMBL5058577, “EUbOPEN Chemogenomics Library 2 (Multiplex)” (2022)
“And” between values parts separate entries of the source, which are not always exact repeats. Equal values may be shown once.

Columns and labels:
Format in all cases: toxicity, cell-based
U2OS = experiment: Multiplex assay against U2OS; conditions: human, 10 µM, compound concentration 10 uM
Summary of the method: (§1)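 Phenotypes for tubulin, mitochondrial mass and membrane permeability are expressed as per cents of healthy-nucleus cells. Cells were stained live at seeding with Hoechst33342, BioTracker Green Microtubule Cytoskeleton Dye, MitoTracker Red and Annexin V Alexa Fluor 680, then imaged after compound addition on a CQ1 microscope at 37°C and 5% CO2. Machine-learning gating in CellPathfinder separated Hoechst high-intensity objects from normal cells, divided normal cells by nuclear state (healthy, pyknosed, fragmented) and divided pyknosed cells into mitotic or apoptotic.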

HEK-293T = experiment: Multiplex assay against HEK293T; conditions: human, 10 µM, compound concentration 10 uM; summary of the method: as §1
Fibroblast = experiment: Multiplex assay against human fibroblast; conditions: 10 µM, compound concentration 10 uM; summary of the method: as §1

## CCC(=O)N1CCN(c2ccc(-n3c(=O)ccc4cnc5ccc(-c6cnc7ccccc7c6)cc5c43)cc2C(F)(F)F)CC1 [TORIN1]
U2OS; 12 h, replicate 1
  Population Apoptotic (%): 68% and 85%
  Population Healthy Nuclei (%): 55%
  Population Normal (%): 98% and 96%
  Total Cell Count: 288 and 258
U2OS; 12 h, replicate 2
  Population Apoptotic (%): 76% and 92%
  Population Healthy Nuclei (%): 71% and 61%
  Total Cell Count: 109 and 101
U2OS; 24 h, replicate 1
  Population Apoptotic (%): 77% and 84%
  Population Healthy Nuclei (%): 54% and 55%
  Population Normal (%): 98% and 96%
  Total Cell Count: 287 and 256
U2OS; 24 h, replicate 2
  Population Apoptotic (%): 73% and 83%
  Population Healthy Nuclei (%): 72%
  Population Normal (%): 97%
  Total Cell Count: 115 and 106
U2OS; 48 h, replicate 1
  Population Apoptotic (%): 78% and 72%
  Population Healthy Nuclei (%): 44% and 39%
  Population Normal (%): 93% and 97%
  Total Cell Count: 300 and 270
U2OS; 48 h, replicate 2
  Population Apoptotic (%): 82% and 81%
  Total Cell Count: 147 and 123
HEK-293T; 12 h, replicate 1
  Population Apoptotic (%): 71% and 67%
  Population Healthy Nuclei (%): 76% and 71%
  Population Membrane Permeable-Phenotype (%): 0%
  Population Mitochondria Different-Phenotype (%): 78% and 76%
  Population Normal (%): 88%
  Population Tubulin-Different-Phenotype (%): 40%
  Total Cell Count: 373 and 299
HEK-293T; 12 h, replicate 2
  Population Apoptotic (%): 51% and 57%
  Population Healthy Nuclei (%): 79%
  Population Mitochondria Different-Phenotype (%): 87%
  Population Mitotic Cells (%): 48% and 42%
  Population Normal (%): 92%
  Population Tubulin-Different-Phenotype (%): 37%
  Total Cell Count: 266 and 321
HEK-293T; 24 h, replicate 1
  Population Apoptotic (%): 45%
  Population Healthy Nuclei (%): 75% and 74%
  Population Membrane Permeable-Phenotype (%): 0%
  Population Mitochondria Different-Phenotype (%): 75% and 81%
  Population Mitotic Cells (%): 46% and 54%
  Population Normal (%): 86% and 90%
  Population Tubulin-Different-Phenotype (%): 43% and 44%
  Total Cell Count: 337 and 289
HEK-293T; 24 h, replicate 2
  Population Apoptotic (%): 44% and 58%
  Population Mitochondria Different-Phenotype (%): 82% and 86%
  Population Mitotic Cells (%): 55% and 41%
  Population Normal (%): 77% and 71%
  Population Tubulin-Different-Phenotype (%): 33% and 57%
  Total Cell Count: 225 and 283
HEK-293T; 48 h, replicate 1
  Population Apoptotic (%): 56% and 69%
  Population Healthy Nuclei (%): 70% and 72%
  Population Membrane Permeable-Phenotype (%): 0%
  Population Mitochondria Different-Phenotype (%): 77% and 75%
  Population Mitotic Cells (%): 43%
  Population Normal (%): 73% and 80%
  Population Tubulin-Different-Phenotype (%): 47% and 35%
  Total Cell Count: 292 and 275
HEK-293T; 48 h, replicate 2
  Population Apoptotic (%): 68% and 58%
  Population Healthy Nuclei (%): 56%
  Population Membrane Permeable-Phenotype (%): 1%
  Population Mitochondria Different-Phenotype (%): 80% and 82%
  Population Mitotic Cells (%): 41%
  Population Normal (%): 38% and 36%
  Population Tubulin-Different-Phenotype (%): 37% and 58%
  Total Cell Count: 235 and 234
Fibroblast; 12 h, replicate 1
  Population Healthy Nuclei (%): 60% and 61%
  Population Mitotic Cells (%): 72% and 76%
  Population Normal (%): 94% and 95%
  Population Tubulin-Different-Phenotype (%): 62% and 53%
  Total Cell Count: 155 and 135
Fibroblast; 12 h, replicate 2
  Population Healthy Nuclei (%): 44%
  Population Mitotic Cells (%): 65% and 66%
  Population Normal (%): 90%
  Population Tubulin-Different-Phenotype (%): 64%
  Total Cell Count: 131 and 150
Fibroblast; 24 h, replicate 1
  Population Healthy Nuclei (%): 64%
  Population Mitotic Cells (%): 66% and 50%
  Population Normal (%): 96% and 94%
  Population Tubulin-Different-Phenotype (%): 62% and 48%
  Total Cell Count: 137 and 135
Fibroblast; 24 h, replicate 2
  Population Healthy Nuclei (%): 57% and 45%
  Population Mitotic Cells (%): 56% and 77%
  Population Normal (%): 93% and 95%
  Population Tubulin-Different-Phenotype (%): 59% and 60%
  Total Cell Count: 128 and 150
Fibroblast; 48 h, replicate 1
  Population Healthy Nuclei (%): 72% and 71%
  Population Mitotic Cells (%): 50%
  Population Normal (%): 96% and 97%
  Population Tubulin-Different-Phenotype (%): 67% and 54%
  Total Cell Count: 127 and 124
Fibroblast; 48 h, replicate 2
  Population Healthy Nuclei (%): 62% and 46%
  Population Mitotic Cells (%): 46%
  Population Normal (%): 95% and 98%
  Population Tubulin-Different-Phenotype (%): 61% and 77%
  Total Cell Count: 136 and 147
